Results on four molecules are retold here after ChEMBL document CHEMBL3992512, “The Discovery and Hit-to-Lead Optimization of Tricyclic Sulfonamides as Potent and Efficacious Potentiators of Glycine Receptors” (J Med Chem, 2017).

Series [1] has as its target T1, Glycine receptor subunit alpha-3 (Homo sapiens, UniProt O75311).
T1 sequence (O75311 whole entry): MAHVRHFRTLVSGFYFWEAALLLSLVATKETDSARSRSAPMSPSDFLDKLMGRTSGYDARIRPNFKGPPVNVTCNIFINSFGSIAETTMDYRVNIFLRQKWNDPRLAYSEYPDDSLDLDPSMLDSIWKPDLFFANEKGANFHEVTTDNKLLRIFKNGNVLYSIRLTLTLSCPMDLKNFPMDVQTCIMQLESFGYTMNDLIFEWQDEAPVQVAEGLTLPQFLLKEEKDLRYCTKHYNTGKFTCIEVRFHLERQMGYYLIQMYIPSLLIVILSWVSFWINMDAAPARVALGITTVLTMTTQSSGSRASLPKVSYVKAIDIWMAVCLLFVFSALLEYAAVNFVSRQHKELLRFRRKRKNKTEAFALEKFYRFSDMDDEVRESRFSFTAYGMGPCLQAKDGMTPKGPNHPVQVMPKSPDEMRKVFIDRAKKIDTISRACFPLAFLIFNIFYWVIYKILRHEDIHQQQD
Briefly: Binding affinity to human glycine alpha3 receptor expressed in HEK293T cells by SPR assay. Also noted: species or system HEK-293T. On the technique in general: In SPR one partner is held on a chip, and binding of the other changes the refractive index at the surface.

The nature of series [2]: Intrinsic clearance in mouse liver microsomes up to 40 mins in presence of NADPH. Format: ADME, microsome. The note with it: read-out: CLH.
Series [3] can be described thus: Intrinsic clearance in human liver microsomes. It counts as ADME, microsome. The following applies: read-out: CLH.
In series [4] the target is Glycine receptor alpha-3/beta (Homo sapiens) (UniProt O75311+P48167). Briefly: Positive allosteric modulation of human glycine alpha3beta receptor expressed in HEK293T cells assessed as compound concentration required to induce up to 3-fold leftward shift in glycine-induced increase in chloride ion flux after 4 mins by Schild plot analysis. It counts as cell-based. An outline of the steps: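 HEK293T cells stably expressing human GlyRα3β, ~12000 cells/well, plated overnight and loaded with membrane potential blue dye. Glycine 1:2 dilution series premixed with compound at varying concentrations in HEPES/NaCl/mannitol buffer, pH 7.4. FLIPR fluorescence read 4 min and processed as AUC over baseline. mEC₃ is the lowest tested concentration giving a ≥3-fold leftward shift of glycine EC₅₀.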

For the next series, the system named is human MDR1. Briefly: Efflux ratio of passive apparent permeability in MDCK cells harboring human MDR1. It counts as ADME, cell-based, Canis lupus familiaris. The following applies: dog. The method in brief: (§1)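 Bidirectional transport at 5 μM, in triplicate, across MDCK cells carrying control vector, human MDR1 or human ABCG2 (BCRP). Passive Papp is the mean of both directions in vector-control cells. Efflux ratios come from the MDR1 and BCRP lines.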

Series [5] is described as follows: Passive apparent permeability in MDCK cells. Format: ADME, cell-based, Canis lupus familiaris. The following applies: dog. An outline of the steps:
as §1

Series [6] has as its target T1, Glycine receptor subunit alpha-3. Briefly: Positive allosteric modulation of human glycine alpha3 receptor expressed in HEK293T cells assessed as potentiation of glycine-induced increase in chloride ion flux after 4 mins by membrane potential blue dye based FLIPR assay. It counts as cell-based, HEK-293T.
For series [7], the system named is Mus musculus. Briefly: Antiallodynic activity in mouse model of spared nerve injury-induced tactile allodynia assessed as tactile threshold at 20 mg/kg, po measured 60 mins post dose by Von Frey filament assay (reference value: 0.82 +/- 0.19 g). Format: functional.
A short description of series [8]: Ratio of unbound Cmax in mouse brain to EC50 for glycine alpha3 receptor in mouse model of spared nerve injury-induced tactile allodynia at 20 mg/kg, po.
The next series deals with Plasma. Briefly: Stability in mouse plasma. Format: ADME, cell-free.
Series [9] can be described thus: Drug degradation in neutral buffer at 37 degC after 1 hr. The method in brief: (§2)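 Buffer stability was followed as percent decomposition at three conditions: neutral buffer at 37 °C over 1 h, pH 2 acidic buffer at room temperature, and pH 11 basic buffer at room temperature up to 20 h.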
In the next series the test system is human BCRP. Briefly: Efflux ratio of passive apparent permeability in MDCK cells harboring human BCRP. The following applies: dog. Format: ADME, cell-based, Canis lupus familiaris. The method in brief:
as §1

Series [10] can be described thus: Chemical stability in pH 2 acidic buffer at room temperature measured immediately. It counts as physicochemical. The method in brief:
as §2

The nature of series [11]: Drug degradation in pH 11 basic buffer at room temperature measured after 20 hrs. An outline of the steps:
as §2

The species named for series [12] is Mus musculus. Briefly: Ex vivo positive allosteric modulation of glycine receptor in C57BL/6 mouse spinal cord assessed as potentiation of glycine-induced post synaptic current amplitude at 0.5 uM at holding potential of -60 mV after 10 mins in presence of sodium channel inhibitor TTX/AMPA/kainate receptor antagonist CNQX/GABAa receptor antagonist bicuculline/NMDA receptor antagonist APV by electrophysiology method relative to glycine alone. The method in brief: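 Adult mouse spinal cord slices; dorsal horn neurons in laminae I–II were identified histologically and confirmed glycinergic by focal glycine (20 μM) with strychnine (10 μM) reversal. Postsynaptic current amplitude was recorded with glycine 20 μM alone, then with glycine plus compound at 0.5 μM, then with strychnine added. The readout is the mean ratio of PSC amplitude (compound + glycine / glycine alone), n = 5.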

Series [13] is described as follows: Oral bioavailability in mouse at 10 mg/kg. It counts as ADME, organism-based. The note with it: in vivo.
The nature of series [14]: Ratio of unbound Cmax in mouse brain to EC50 for glycine alpha3 receptor in mouse model of spared nerve injury-induced tactile allodynia at 10 mg/kg, po. An outline of the steps:
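Mice dosed orally; unbound brain Cmax is total brain concentration × brain fraction unbound, sampled at multiple time points. It is divided by EC₅₀ for potentiation of mouse GlyRα3.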

Molecules are shown by their SMILES. Activity calls are given as the source filed them. Some results are limits rather than exact numbers.

As for `C[C@H]1[C@H]2C(=O)N(C)c3ccncc3[C@H]2CN1S(=O)(=O)c1ccc2c(c1)OCO2`, the dissociation constant Kd in series [1] was 11 nM. The microsomal CLint in series [2] came to 254 µL/min/mg; in [3], 83 µL/min/mg. Also, in [4], the MEC turned out to be 0.025 µM. In addition, in the series on human MDR1, the efflux ratio came out at 1.6. Besides, the Papp in series [5] was found to be 43.1 ×10⁻⁶ cm/s. Besides, the EC50 in series [6] is 50 nM.
In [1], `CN1C(=O)[C@H]2CN(S(=O)(=O)c3ccc4occc4c3)C[C@H]2c2cnccc21` showed a Kd above 20000 nM. In series [4], the MEC is above 25 µM. For the same molecule, the result in the series on Mus musculus [7] was inactive. The Ratio in [8] was determined as 1.9. For the same molecule, the EC50 in [6] was 20000 to 25000 nM.
With `CN1C(=O)[C@@H]2CN(S(=O)(=O)c3ccc4ocnc4c3)C[C@@H]2c2cnccc21`, the microsomal CLint in [2] came out at 73 µL/min/mg. The Stability entry (in the series on Plasma; in series [10]) was “Unstable” in each case. The MEC in [4] was determined as 0.39 µM. The efflux ratio in the series on human MDR1 is 3.6; with human BCRP, 1.1. In [5], the Papp came out at 25 ×10⁻⁶ cm/s. For the same molecule, the Drug degradation in series [9] was found to be 50%; in series [11], 30%.
On to `CN1C(=O)[C@@H]2CN(S(=O)(=O)c3ccc4occc4c3)C[C@@H]2c2cnccc21`, for which, in the series listed under Mus musculus [12], the fold change (FC) was 4.4. Besides, in [1], the Kd stood at 190 nM. The microsomal CLint in series [2] was determined as 188 µL/min/mg. For the same molecule, the MEC in [4] stood at 0.2 µM. Besides, in the series on Mus musculus [7], the Activity came out at 1.53 g. The figures for the efflux ratio in the series on human MDR1 and in the series with human BCRP were 1.5 and 1.1, respectively. Further, the apparent permeability coefficient (Papp) in series [5] worked out at 69 ×10⁻⁶ cm/s. This molecule had a bioavailability in series [13] of 100%. For the same molecule, in series [6], the EC50 is 450 nM. The Ratio in series [14] turned out to be 1.2.

Broadly, the Kd is the equilibrium constant for the complex coming apart. Higher therefore signals lower affinity. What is called efflux ratio is a quotient of directional permeabilities that is used to spot active efflux. A word on the Papp: it is the rate of passage across a membrane or cell layer, normalised by area and donor concentration. Usually EC50 stands for the concentration at which the effect is half-maximal. The bioavailability is dose-corrected exposure relative to a reference, in per cent.
